Results taken from publication PMC8100350 (International Journal for Parasitology: Drugs and Drug …, 2021).
Like-named read-outs stand apart in the source and are kept apart here.

Tests used:
Type in all cases: cell-based
P. falciparum 3D7 = assay: [3H]-hypoxanthine incorporation growth inhibition assay, P. falciparum 3D7; settings: for IC50: mean ± SD
[1] = tested on: P. falciparum 3D7 parasites; assay: Isopentenyl pyrophosphate; settings: for rescue of growth inhibitory activity by IPP supplementation: 96 h assay, 200 μM IPP; for IC50: Plasmodium falciparum, 3D7, 96 h
Procedure, shortened: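 3D7 ring stages, sorbitol-synchronised, in O+ erythrocytes (0.1% parasitaemia, 2% haematocrit). Two identical 96 h assays ran in parallel, one with and one without 200 μM IPP. At ~72 h medium was replaced with fresh medium containing [3H]-hypoxanthine, incubated 24 h more, frozen, harvested and counted. Clindamycin was the positive control. IC50 by log-linear interpolation; triplicate wells, ≥3 independent experiments; unpaired t-test.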

P. falciparum C2B = settings: 48 h, 72 h and 96 h assays (all time points)
Procedure, shortened: (§1)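 Sorbitol-synchronised ring stages in O+ erythrocytes, run as 48 h (1% parasitaemia, 1% haematocrit, label at start), 72 h (0.25%, 2.5%, label ~48 h) or 96 h (0.1%, 2%, medium change plus label ~72 h). Read-out was [3H]-hypoxanthine incorporation by scintillation. IC50 by log-linear interpolation against 0.5% DMSO; triplicate wells, ≥2 independent assays. RI = resistant-line IC50/3D7 IC50. Controls: chloroquine (Dd2), atovaquone (C2B), cycloguanil (FCR3).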

P. falciparum Dd2 = tested on: P. falciparum Dd2
Procedure, shortened: as §1

[2] = tested on: Neonatal foreskin fibroblast (NFF) cells; assay: Human cell cytotoxicity assay, NFF; settings: read-out: NFF IC50
Procedure, shortened: (§2)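 NFF and HEK293 cells were grown in RPMI 1640 with 10% FCS and 1% streptomycin at 37 °C and 5% CO2. Exposure was 72 h. Growth inhibition was taken against matched DMSO controls. IC50 came from log-linear interpolation, as the mean ± SD of three independent experiments, each in triplicate.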

[3] = tested on: human embryonic kidney (Hek293) cells; assay: Human cell cytotoxicity assay, HEK293; settings: HEK293, read-out: HEK293 IC50
Procedure, shortened: as §2

[4] = Plasmodium falciparum, 3D7, 48 h, read-out: P. falciparum 3D7 IC50, 48 h, 48 h assay (fast action)
[5] = Plasmodium falciparum, 3D7, 72 h, read-out: P. falciparum 3D7 IC50, 72 h, 72 h assay
[6] = Plasmodium falciparum, 3D7, 96 h, read-out: P. falciparum 3D7 IC50, 96 h, 96 h assay (slow action)

IC50 ([1]; read-out: P. falciparum 3D7 IC50, +IPP) [nM] | IC50 ([1]; read-out: P. falciparum 3D7 IC50, -IPP) [nM] | Structure (SMILES) | IC50 (P. falciparum 3D7; [4]) [nM] | IC50 (P. falciparum 3D7; [5]) [nM] | IC50 (P. falciparum 3D7; [6]) [nM] | rescue of growth inhibitory activity by IPP supplementation [1] | fold less active than himbeline (P. falciparum 3D7; 96 h assays, 3D7) | IC50 (P. falciparum 3D7; read-out: P. falciparum 3D7 IC50, 96 h, 96 h assay (slow action)) [nM] | Resistance Index (RI), C2B versus 3D7, text summary (P. falciparum C2B) | PfSI, Selectivity Index (mammalian cell IC50/P. falciparum IC50) (P. falciparum 3D7; NFF or HEK293 IC50 / P. falciparum 3D7 72 h IC50) | RI (Dd2 IC50/3D7 IC50), 48h (P. falciparum Dd2; 48 h assay) | RI (Dd2 IC50/3D7 IC50), 72h (P. falciparum Dd2; 72 h assay) | RI (Dd2 IC50/3D7 IC50), 96h (P. falciparum Dd2; 96 h assay) | IC50 [2] [nM] | IC50 [3] [nM]
> 500 | 4 ± 1 | CCC[C@@H]1C[C@@H](C(=O)N[C@@H]([C@H]2O[C@H](SC)[C@H](O)[C@@H](O)[C@H]2O)[C@H](C)Cl)N(C)C1 [Clindamycin, clindamycin] | > 50000 | 9 ± 2 | 5 ± 2 | rescued |  |  |  |  |  |  |  |  | 
 |  | CCOC(=O)N[C@@H]1CC[C@@H]2[C@@H](C1)C[C@H]1C(=O)O[C@H](C)[C@H]1[C@H]2/C=C/c1ccc(-c2cccc(F)c2)cn1 [Vorapaxar] | 11200 ± 3000 | 3930 ± 1070 | 3500 |  | ~ 6 fold | 3520 ± 250 |  |  |  |  |  |  | 
 |  | O=C1C(O)=C([C@H]2CC[C@H](c3ccc(Cl)cc3)CC2)C(=O)c2ccccc21 [ATQ, atovaquone] |  |  |  |  |  |  | > 2000 |  |  |  |  |  | 
 |  | CCN(CC)CCCC(C)Nc1ccnc2cc(Cl)ccc12 (stereo not shown) [Chloroquine] | 8 ± 2 | 6 ± 4 | 4 ± 2 | not rescued |  |  |  | 4555–5896 | 3 | 3 | 7 | 35400 ± 3600 | 27300 ± 13300
